Here are results for two compounds from ChEMBL document CHEMBL1152452, “Modifications incorporated in CpG motifs of oligodeoxynucleotides lead to antagonist activity of toll-like receptors 7 and 9” (2009).

Experiment [1] relates to J774. The experiment in a line: Activation of NF-kappaB in mouse J774 cells at 2.5 ug/ml after 1 hr by EMSA. It counts as cell-based. In outline: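 Murine J774 macrophages in DMEM with 10% FBS and antibiotics, plated at 5×10^6 cells/well. ODNs were given alone or together for 1 h. For inhibition, the agonist ODN at 0.5 μg/mL was co-incubated with the modified ODN at 2.5 μg/mL. Nuclear extracts were resolved by EMSA on native polyacrylamide gels and read by autoradiography.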

In experiment [2] the test system is J774. The experiment in a line: Inhibition of 5'-CTATCTGACGTTCTCTGT-3'-activated NF-kappaB activity in mouse J774 cells at 2.5 ug/ml after 1 hr by EMSA. It counts as cell-based. In outline: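 J774 murine macrophages were grown in DMEM with 10% FBS and antibiotics, plated at 5 × 10^6 cells/well, and co-incubated for 1 h with the agonist ODN (0.5 µg/mL) and test ODN (2.5 µg/mL). Nuclear extracts were prepared and NF-κB binding was analysed by EMSA on native polyacrylamide gels with autoradiography.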
On the technique in general: In EMSA bound probe runs differently from free probe, usually more slowly.

Experiment [3] has as its system Mus musculus. Description: Immunostimulatory activity in C57BL/6 mouse assessed as inhibition of 5'-CTATCTGACGTTCTCTGT-3'-induced TNFalpha production in serum at 2 mg/kg, sc administered 24 hrs prior to 5'-CTATCTGACGTTCTCTGT-3' challenge measured after 2 hrs by Luminex multiplex assay. In kind it is functional, organism-based. The arrangement: dose 2 mg/kg. Put shortly: (§1)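 C57BL/6 mice received 2 mg/kg ODN sc in one flank. After 24 h, the TLR9 agonist ODN was given at 0.5 mg/kg sc in the opposite flank. Blood was drawn 2 h later and serum cytokines/chemokines were quantified by Luminex multiplex assay. Percent inhibition was taken against the agonist alone. Representative of three experiments.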

Experiment [4] deals with T1, Toll-like receptor 9 (Mus musculus) (UniProt Q9EQU3).
T1 sequence (whole entry): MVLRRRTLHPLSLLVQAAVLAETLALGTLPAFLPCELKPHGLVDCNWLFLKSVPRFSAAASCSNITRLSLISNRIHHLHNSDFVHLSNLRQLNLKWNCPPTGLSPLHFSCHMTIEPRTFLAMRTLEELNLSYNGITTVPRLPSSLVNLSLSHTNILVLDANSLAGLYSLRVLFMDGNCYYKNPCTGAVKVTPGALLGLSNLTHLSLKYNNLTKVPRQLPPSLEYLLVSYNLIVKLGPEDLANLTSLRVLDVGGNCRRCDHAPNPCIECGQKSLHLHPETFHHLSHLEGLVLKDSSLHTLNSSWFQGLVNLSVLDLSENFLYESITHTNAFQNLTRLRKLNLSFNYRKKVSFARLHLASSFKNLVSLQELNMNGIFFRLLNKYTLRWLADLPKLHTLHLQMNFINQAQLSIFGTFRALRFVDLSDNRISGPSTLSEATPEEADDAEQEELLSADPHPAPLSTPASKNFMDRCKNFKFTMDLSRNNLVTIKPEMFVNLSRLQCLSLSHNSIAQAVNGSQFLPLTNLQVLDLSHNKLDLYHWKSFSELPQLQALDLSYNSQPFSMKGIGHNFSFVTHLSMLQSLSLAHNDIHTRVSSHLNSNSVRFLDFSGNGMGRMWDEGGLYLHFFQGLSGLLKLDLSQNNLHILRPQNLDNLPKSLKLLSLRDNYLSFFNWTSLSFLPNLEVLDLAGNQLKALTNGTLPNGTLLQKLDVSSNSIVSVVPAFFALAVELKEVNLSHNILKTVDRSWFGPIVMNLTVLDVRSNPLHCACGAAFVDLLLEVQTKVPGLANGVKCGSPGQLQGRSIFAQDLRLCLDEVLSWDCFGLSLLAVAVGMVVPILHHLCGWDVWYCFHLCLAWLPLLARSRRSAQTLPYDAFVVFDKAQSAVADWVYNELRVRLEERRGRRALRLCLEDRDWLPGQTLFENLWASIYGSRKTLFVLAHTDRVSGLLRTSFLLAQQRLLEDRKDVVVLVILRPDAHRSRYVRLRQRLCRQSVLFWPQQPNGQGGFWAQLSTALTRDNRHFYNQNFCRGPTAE
Description: Activation of mouse TLR9 expressed in HEK293 cells assessed as NF-kappaB level at 0.1 ug/mL after 18 hrs by reporter gene assay. In kind it is cell-based. In outline:
(§2)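 HEK293 cells stably expressing mouse TLR9 were transiently transfected with a SEAP reporter for 6 h, then stimulated with ODN at 0.1, 0.3 or 1 μg/mL for 18 h. Reporter expression is given as fold change in NF-κB activity over medium. Representative of two independent experiments.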

The subject of experiment [5] is Splenocyte. The experiment in a line: Immunostimulatory activity in C57BL/6 mouse splenocytes assessed as induction of IL12 secretion at 2 to 10 ug/ml after 24 hrs by sandwich ELISA. It counts as functional, cell-based. Put shortly: (§3)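 C57BL/6 splenocytes (mice 5–8 weeks) at 5 × 10^6 cells/mL in RPMI complete medium. ODNs dissolved in PBS were added and the cells incubated at 37 °C for 24 h. Supernatant IL-12 or IL-6 was measured by sandwich ELISA. Runs were done two or three times, in duplicate per concentration.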
(An ELISA detects its analyte on a solid surface through an enzyme-linked reagent.)

The target of experiment [6] is T1, Toll-like receptor 9 (Mus musculus). Description: Activation of mouse TLR9 expressed in HEK293 cells assessed as NF-kappaB level at 1 ug/mL after 18 hrs by reporter gene assay. It counts as cell-based. In outline:
as §2

The test system of experiment [7] is Mus musculus. Description: Immunostimulatory activity in C57BL/6 mouse assessed as inhibition of 5'-CTATCTGACGTTCTCTGT-3'-induced IL10 production in serum at 2 mg/kg, sc administered 24 hrs prior to 5'-CTATCTGACGTTCTCTGT-3' challenge measured after 2 hrs by Luminex multiplex assay. In kind it is functional, organism-based. Also on record: dose 2 mg/kg. In outline:
as §1

The target of experiment [8] is T1, Toll-like receptor 9 (Mus musculus). Description: Activation of mouse TLR9 expressed in HEK293 cells assessed as NF-kappaB level at 0.3 ug/mL after 18 hrs by reporter gene assay. It counts as cell-based. In outline: as §2
(In general: In a reporter assay the amount or activity of a reporter protein is the signal.)

The test system of experiment [9] is Mus musculus. The experiment in a line: Immunostimulatory activity in C57BL/6 mouse assessed as inhibition of 5'-CTATCTGACGTTCTCTGT-3'-induced MIP-1alpha production in serum at 2 mg/kg, sc administered 24 hrs prior to 5'-CTATCTGACGTTCTCTGT-3' challenge measured after 2 hrs by Luminex multiplex assay. In kind it is functional, organism-based. The arrangement: dose 2 mg/kg. Put shortly: as §1

Experiment [10] relates to Mus musculus. The experiment in a line: Immunostimulatory activity in C57BL/6 mouse assessed as inhibition of 5'-CTATCTGACGTTCTCTGT-3'-induced KC production in serum at 2 mg/kg, sc administered 24 hrs prior to 5'-CTATCTGACGTTCTCTGT-3' challenge measured after 2 hrs by Luminex multiplex assay. In kind it is functional, organism-based. Also on record: dose 2 mg/kg. Put shortly:
as §1

In experiment [11] the test system is Mus musculus. The experiment in a line: Immunostimulatory activity in C57BL/6 mouse assessed as inhibition of 5'-CTATCTGACGTTCTCTGT-3'-induced MCP1 production in serum at 2 mg/kg, sc administered 24 hrs prior to 5'-CTATCTGACGTTCTCTGT-3' challenge measured after 2 hrs by Luminex multiplex assay. In kind it is functional, organism-based. Also on record: dose 2 mg/kg. In outline: as §1

Experiment [12] relates to Splenocyte. Description: Immunostimulatory activity in C57BL/6 mouse splenocytes assessed as induction of IL6 secretion at 2 to 10 ug/ml after 24 hrs by sandwich ELISA. It counts as functional, cell-based. Put shortly: as §3

Activity calls are given as the source filed them. The rule behind the calls is not given here.

In the case of `COC1[C@H](n2cnc3c(N)ncnc32)O[C@H](COP(=O)(S)O[C@H]2C(OC)[C@H](n3cnc4c(=O)[nH]c(N)nc43)O[C@@H]2COP(=O)(S)O[C@H]2C[C@H](n3cc(C)c(=O)[nH]c3=O)O[C@@H]2COP(=O)(S)O[C@H]2C[C@H](n3ccc(N)nc3=O)O[C@@H]2COP(=O)(S)O[C@H]2C[C@H](n3cc(C)c(=O)[nH]c3=O)O[C@@H]2COP(=O)(S)O[C@H]2C[C@H](n3cnc4c(N)ncnc43)O[C@@H]2COP(=O)(S)O[C@H]2C[C@H](n3cc(C)c(=O)[nH]c3=O)O[C@@H]2COP(=O)(S)O[C@H]2C[C@H](n3ccc(N)nc3=O)O[C@@H]2CO)[C@H]1OP(=O)(S)OC[C@H]1O[C@@H](n2ccc(N)nc2=O)C[C@@H]1OP(=O)(S)OC[C@H]1O[C@@H](n2ccc(N)nc2=O)C[C@@H]1OP(=O)(S)OC[C@H]1O[C@@H](n2cc(C)c(=O)[nH]c2=O)C[C@@H]1OP(=O)(S)OC[C@H]1O[C@@H](n2cc(C)c(=O)[nH]c2=O)C[C@@H]1OP(=O)(S)OC[C@H]1O[C@@H](n2ccc(N)nc2=O)C[C@@H]1OP(=O)(S)OC[C@H]1O[C@@H](n2cc(C)c(=O)[nH]c2=O)C[C@@H]1OP(=O)(S)OC[C@H]1O[C@@H](n2ccc(N)nc2=O)C[C@@H]1OP(=O)(S)OC[C@H]1O[C@@H](n2cc(C)c(=O)[nH]c2=O)C[C@@H]1OP(=O)(S)OC[C@H]1O[C@@H](n2cnc3c(=O)[nH]c(N)nc32)C[C@@H]1OP(=O)(S)OC[C@H]1O[C@@H](n2cc(C)c(=O)[nH]c2=O)C[C@@H]1O` (some centres not stated), the result in the experiment with J774 [1] and in the experiment on J774 [2] was inactive.

Turning to `Cc1cn([C@H]2C[C@H](OP(=O)(S)OC[C@H]3O[C@@H](n4ccc(N)nc4=O)C[C@@H]3OP(=O)(S)OC[C@H]3O[C@@H](n4cc(C)c(=O)[nH]c4=O)C[C@@H]3OP(=O)(S)OC[C@H]3O[C@@H](n4cc(C)c(=O)[nH]c4=O)C[C@@H]3OP(=O)(S)OC[C@H]3O[C@@H](n4ccc(N)nc4=O)C[C@@H]3OP(=O)(S)OC[C@H]3O[C@@H](n4cc(C)c(=O)[nH]c4=O)C[C@@H]3OP(=O)(S)OC[C@H]3O[C@@H](n4ccc(N)nc4=O)C[C@@H]3OP(=O)(S)OC[C@H]3O[C@@H](n4cc(C)c(=O)[nH]c4=O)C[C@@H]3OP(=O)(S)OC[C@H]3O[C@@H](n4cnc5c(=O)[nH]c(N)nc54)C[C@@H]3OP(=O)(S)OC[C@H]3O[C@@H](n4cc(C)c(=O)[nH]c4=O)C[C@@H]3O)[C@@H](COP(=O)(S)O[C@H]3C[C@H](n4cnc5c(N)ncnc54)O[C@@H]3COP(=O)(S)O[C@H]3C[C@H](n4cnc5c(=O)[nH]c(N)nc54)O[C@@H]3COP(=O)(S)O[C@H]3C[C@H](n4cc(C)c(=O)[nH]c4=O)O[C@@H]3COP(=O)(S)O[C@H]3C[C@H](n4ccc(N)nc4=O)O[C@@H]3COP(=O)(S)O[C@H]3C[C@H](n4cc(C)c(=O)[nH]c4=O)O[C@@H]3COP(=O)(S)O[C@H]3C[C@H](n4cnc5c(N)ncnc54)O[C@@H]3COP(=O)(S)O[C@H]3C[C@H](n4cc(C)c(=O)[nH]c4=O)O[C@@H]3COP(=O)(S)O[C@H]3C[C@H](n4ccc(N)nc4=O)O[C@@H]3CO)O2)c(=O)nc1N` (some centres not stated), the result with Mus musculus [3], in the experiment on Mus musculus [7], in the experiment on Mus musculus [9], with Mus musculus [10] and with Mus musculus [11] was Active. Besides, the outcome (in experiment [4]; in the experiment with Splenocyte [5]; in experiment [6]; in [8]; in the experiment on Splenocyte [12]) was inactive.
